ChEMBL document CHEMBL2440102, “Furanylazaindoles: potent anticancer agents in vitro and in vivo” (J Med Chem, 2013)
Active and inactive are the calls of the source. No cut-off for these calls is given here.

Experiments:
Tubulin (Homo sapiens) [1] = target: T1, Tubulin (Homo sapiens) (UniProt P68371+Q9H4B7+P0DPH7+P68366+Q13509+Q71U36+P04350+Q3ZCM7+P07437+P68363+Q9BQE3+Q6PEY2+Q13885+Q9BVA1+Q9BUF5); test: Displacement of [3H]-colchicine from biotin-labeled tubulin (unknown origin) at 1 uM after 2 hrs by scintillation proximity assay relative to control; format: protein-complex assay
Tubulin (Homo sapiens) [2] = target: T1, Tubulin (Homo sapiens); test: Displacement of [3H]-colchicine from biotin-labeled tubulin (unknown origin) at 5 uM after 2 hrs by scintillation proximity assay relative to control; format: protein-complex assay
Tubulin = test: Displacement of [3H]-colchicine from biotin-labeled tubulin (unknown origin) after 2 hrs by scintillation proximity assay; format: protein-complex assay, Homo sapiens
[3] = Inhibition of bovine brain MAP-rich tubulin polymerization measured every 30 secs for 30 mins by turbidometric method; parameters: species or system Bos taurus
[4] = Cytotoxicity against human KB-VIN10 cells overexpressing P-gp170/MDR assessed as growth inhibition after 72 hrs by methylene blue staining-based assay; format: functional, cell-based; details: KB-VIN10, 72 h
[5] = Cytotoxicity against human H460 cells assessed as growth inhibition after 72 hrs by methylene blue staining-based assay; format: functional, cell-based; details: NCI-H460, 72 h
KB [6] = test: Induction of microtubule depolymerization in human KB cells at 1 uM after 6 hrs by immunofluorescence microscopic analysis; format: cell-based
In short: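 KB cells on coverslips exposed to compound for 6 h; fixed in MeOH/Me2CO (1:1) at -20 °C for 1 h, blocked with 5% skim milk in PBS for 1 h, then anti-α-tubulin monoclonal (1:500) for 2 h and FITC-conjugated secondary (1:200) for 1 h at room temperature. Microtubule network viewed by fluorescence microscopy.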

[7] = Cytotoxicity against human KB-S15 cells overexpressing P-gp170/MDR assessed as growth inhibition after 72 hrs by methylene blue staining-based assay; format: functional, cell-based; details: KB-S15, 72 h
[8] = Cytotoxicity against human KB-7d cells overexpressing MRP assessed as growth inhibition after 72 hrs by methylene blue staining-based assay; format: functional, cell-based; details: KB7D
HT-29 = test: Cytotoxicity against human HT-29 cells assessed as growth inhibition after 72 hrs by methylene blue staining-based assay; format: functional, cell-based; details: HT-29, 72 h
MKN-45 = test: Cytotoxicity against human MKN45 cells assessed as growth inhibition after 72 hrs by methylene blue staining-based assay; format: functional, cell-based; details: MKN-45, 72 h
KB [9] = test: Cytotoxicity against human KB cells assessed as growth inhibition after 72 hrs by methylene blue staining-based assay; format: functional, cell-based
HUVEC [10] = test: Induction of vascular disrupting activity in HUVEC assessed as VEGF-induced tube formation at 1000 nM after 4 hrs by microscopic analysis; format: functional, cell-based; details: Homo sapiens
In short: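 HUVECs plated at 2×10^4 cells/well on Matrigel in 20% FBS M199 with 20 ng/mL VEGF; capillaries formed over 4 h before compound or DMSO vehicle added. Imaged at addition and 4 h later; capillary tube networks counted manually under microscope (100×). Expressed relative to vehicle; mean ± SD of three separate experiments.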

HUVEC [11] = test: Induction of vascular disrupting activity in HUVEC assessed as VEGF-induced tube formation at 100 to 1000 nM after 4 hrs by microscopic analysis; format: functional, cell-based; details: Homo sapiens

For COc1ccc(S(=O)(=O)n2ccc3ccnc(-c4ccc([N+](=O)[O-])cc4)c32)cc1, the inhibition (Tubulin (Homo sapiens) [1]) was 21% and the inhibition (Tubulin (Homo sapiens) [2]) was 46%.

COc1ccc(S(=O)(=O)n2ccc3ccnc(-c4ccc(C(F)(F)F)cc4)c32)cc1 showed an inhibition (Tubulin (Homo sapiens) [1]) of 35% and an inhibition (Tubulin (Homo sapiens) [2]) of 65%.

With COc1ccc(S(=O)(=O)n2ccc3ccnc(-c4ccccc4)c32)cc1 the inhibition (Tubulin (Homo sapiens) [1]) was 42% and the inhibition (Tubulin (Homo sapiens) [2]) was 63%.

For COc1ccc(S(=O)(=O)n2ccc3ccnc(-c4ccco4)c32)cc1, the Ki (Tubulin) was 380 nM, the inhibition (Tubulin (Homo sapiens) [1]) was 63% and the inhibition (Tubulin (Homo sapiens) [2]) was 81%.

COc1ccc(/C=C\c2cc(OC)c(OC)c(OC)c2)cc1O [COMBRETASTATIN A4] showed an IC50 [3] of 2100 nM.

With COc1cc2c(c(OC)c1OC)-c1ccc(OC)c(=O)cc1[C@@H](NC(C)=O)CC2 [COLCHICINE] the IC50 [4] was 122 nM, the IC50 [5] was 19.8 nM and the Activity (KB [6]) was “Active”. It also gave an IC50 [7] of 35.4 nM, an IC50 [8] of 51.8 nM and an IC50 (HT-29) of 15.2 nM. It also gave an IC50 (MKN-45) of 11.5 nM.

CC[C@]1(O)C[C@H]2CN(CCc3c([nH]c4ccccc34)[C@@](C(=O)OC)(c3cc4c(cc3OC)N(C=O)[C@H]3[C@@](O)(C(=O)OC)[C@H](OC(C)=O)[C@]5(CC)C=CCN6CC[C@]43[C@@H]65)C2)C1 [VINCRISTINE] gave an IC50 (KB [9]) of 0.6 nM and an IC50 [8] of 1.2 nM.

In the case of COc1ccc(S(=O)(=O)n2ccc3ccnc(-c4ccc(Cl)cc4)c32)cc1, the inhibition (Tubulin (Homo sapiens) [1]) is reported as 41% and the inhibition (Tubulin (Homo sapiens) [2]) is reported as 72%.

For COc1ccc(S(=O)(=O)n2ccc3ccnc(-c4ccc(N(C)C)cc4)c32)cc1, the inhibition (Tubulin (Homo sapiens) [1]) was 41% and the inhibition (Tubulin (Homo sapiens) [2]) was 74%.

With O=c1[nH]cc(F)c(=O)[nH]1 the Activity (HUVEC [10]) was “inactive”.

COc1ccc(S(=O)(=O)n2ccc3ccnc(-c4ccncc4)c32)cc1 gave an inhibition (Tubulin (Homo sapiens) [1]) of 35% and an inhibition (Tubulin (Homo sapiens) [2]) of 59%.

Work on COc1cc([C@@H]2c3cc4c(cc3[C@@H](O[C@@H]3O[C@@H]5CO[C@@H](C)O[C@H]5[C@H](O)[C@H]3O)[C@H]3COC(=O)[C@H]23)OCO4)cc(OC)c1O [ETOPOSIDE] yielded an IC50 [4] of 23000 nM, an IC50 [7] of 3500 nM and an IC50 [8] of 54000 nM.

With CC(=O)O[C@H]1C(=O)[C@@]2(C)[C@H]([C@H](OC(=O)c3ccccc3)[C@]3(O)C[C@H](OC(=O)[C@H](O)[C@@H](NC(=O)c4ccccc4)c4ccccc4)C(C)=C1C3(C)C)[C@]1(OC(C)=O)CO[C@@H]1C[C@@H]2O [PACLITAXEL] the Activity (KB [6]) was “inactive”, the IC50 (KB [9]) was 4.1 nM and the IC50 [8] was 7.9 nM.

In the case of COc1ccc(S(=O)(=O)Nc2cccnc2Nc2ccc(O)cc2)cc1 [ABT-751], the IC50 [4] is reported as 227 nM, the IC50 [5] is reported as 218 nM and the Activity (HUVEC [11]) is reported as “Active”. It also gave a Ki (Tubulin) of 1510 nM, an IC50 (KB [9]) of 251 nM and an IC50 [7] of 206 nM. It also gave an IC50 [8] of 205 nM, an IC50 (HT-29) of 339 nM and an IC50 (MKN-45) of 166 nM. It also gave an IC50 [3] of 3300 nM.

Compound COc1ccc(S(=O)(=O)n2ccc3ccnc(-c4cccs4)c32)cc1 has an inhibition (Tubulin (Homo sapiens) [1]) of 30% and an inhibition (Tubulin (Homo sapiens) [2]) of 70%.
